In the array DNA melting data of Ke et al. (doi:10.1101/2024.01.08.574731):

What was measured:
[1] = folding enthalpy; higher = less favourable; fluorescence melt of hairpins on a sequencing array, two-state fit; settings: sodium 0.088 M
Method in brief: (§1)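 On a sequenced MiSeq flow cell, library hairpins with annealed Cy3 and quencher oligos were imaged for Cy3 fluorescence in 2.5 °C steps up to 60 °C, in 50 mM Na-HEPES pH 8.0, 25 mM NaCl. Normalisation used pre-quench Cy3 and control constructs. Bootstrapped two-state fits gave melting temperature and folding enthalpy, combined by inverse variance across four replicates and with fitted temperatures raised by 9.35 °C to match UV melts.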

[2] = melting temperature; fluorescence melt of hairpins on a sequencing array, two-state fit, raised by 9.35 °C to match UV melts; settings: sodium 0.088 M
Method in brief: as §1

Sequence | folding enthalpy [1] [kcal/mol] | Tm [2] [°C]
GCAAACGGAAACATTTGC (((((.(....).))))) | -28.2 | 36.7
GCCATGGGAAACTATGGC (((((.(....).))))) | -37.4 | 52.5
GATCAGTGCTCTGATC ((((((....)))))) | -26.4 | 52.1
GGAGCCGAAAGGCGATCC ((((((....)))..))) | -9.49 | 51.6
CCTTCGAAAGAAGG (((((....))))) | -20.7 | 55.2
GATCGATTCTTCGATC ((((((....)))))) | -36.8 | 56.9
GTAGTGGCGAAAGCCTAC (((..(((....)))))) | -11.6 | 35.4
GGCTACCGAAAGGTCGCC (((.(((....))).))) | -39.2 | 58.6
GCGGCACCCGC ((((...)))) | -21.9 | 56.4
GCCTCCCGAAAGGGTGGC (((.(((....))).))) | -36.1 | 67.9
GATCAGCGAGCTGATC ((((((....)))))) | -44.7 | 61.4
GATCCTCAGCAGGATC ((((((....)))))) | -33.2 | 48.8
GTACGCGAAAGCGTTTAC ((((((....)))..))) | -7.31 | 29.1
GCGTCATACGC ((((...)))) | -20.1 | 62.7
GGTGTGGGAAACTACGCC ((.((.(....).)).)) | -29.6 | 43.4
GATCGCTCGCGCGATC ((((((....)))))) | -31.7 | 67.4
GATCACAGGGTGATC ((((((...)))))) | -36.8 | 61.2
GATCACGAAAGTGGAATC ((((((....)))..))) | -10.3 | 32.1
GTCAGTGAAAACTGAC ((((((....)))))) | -35.6 | 60.5
GAGCAGCGAAAGCTTCTC (((.(((....))).))) | -24.7 | 43.2
GCCTGAACGAAAGTTGGC (((..(((....)))))) | -23.2 | 45.5
GCGTTAGGAAACTAACGC (((((((....))))))) | -50.9 | 65.8
GAACGCGAAAGCGGATTC ((((((....)))..))) | -15.8 | 49.5

Sequence | folding enthalpy [1] [kcal/mol] | Tm [2] [°C]
GACCGTGGAAACACGGCC (.(((((....))))).) | -13.2 | 50.9
GATCAAGTGTTTGATC ((((((....)))))) | -31.8 | 43.5
GGCATCGAAAGATACGCC ((((((....)))..))) | -24.3 | 42.3
GGCCATCGAAAGATCGCC (((.(((....))).))) | -33.6 | 46.8
ACCGGGAAACCGGT (((((....))))) | -16.6 | 66.5
GGCTAGCCGAAAGGCGCC (((..(((....)))))) | -15.9 | 59
GCTCTGTCGAAAGACAGC (((..(((....)))))) | -8.62 | 36.5
GACTCAACGAAAGTTGTC (((..(((....)))))) | -10.2 | 29.9
GTGAATGGAAACGTTCAC (((((.(....).))))) | -39.7 | 47.1
GTAGCCGGAAACGGTTAC (((.(((....))).))) | -37.7 | 51.3
GGTACGGGAAACCGCACC (((.(((....))).))) | -28.6 | 50.5
GAGGAGACGAAAGTCCTC (((..(((....)))))) | -15.5 | 40.8
GCGACGCGAAAGCCTTGC ((.(.((....)).).)) | -12 | 35.9
GATAACACGAAAGTGATC (((..(((....)))))) | -10.1 | 24.9
GGACCAGGAAACTGGTTC (.(((((....))))).) | -24.6 | 51.8
GATCGGTCTACCGATC ((((((....)))))) | -39.3 | 62.3
CGGTTTCGGAAACGACCG (((..(((....)))))) | -17.1 | 38
GACGTGCGAAAGCAGGTC (((.(((....))).))) | -36.2 | 62.4
GATCAGGGACTGATC ((((((...)))))) | -39.5 | 59.6
GATCCGACGGCGGATC ((((((....)))))) | -48 | 57.8
GGGAACGCGAAAGCGCCC (((..(((....)))))) | -16.4 | 46.5
GGTAAAACGAAAGTTACC (((..(((....)))))) | -19.1 | 37.3
GTCTTTTCGAAAGAAGAC (((..(((....)))))) | -18.7 | 31.6

Sequence | folding enthalpy [1] [kcal/mol] | Tm [2] [°C]
GATCTCAAGTGAGATC ((((((....)))))) | -34.5 | 51.5
GTAAGAGGAAACTCTTAC (((((((....))))))) | -42.2 | 51
GACTAGGGAAACCTGGTC (((.(((....))).))) | -35.7 | 46.7
GATCATTAGAATGATC ((((((....)))))) | -28.6 | 45.8
GACTTCGGAAACGAAGTC (((((((....))))))) | -38.6 | 66.3
GGAGTCGAAAGACTGTCC ((((((....)))..))) | -12.1 | 35.2
GTAGAGGGAAACCTTTAC (((.(((....))).))) | -28.7 | 31
GCAATTGGAAACAATTGC (((((((....))))))) | -43.9 | 58.9
GGGTTTGGAAACGAACCC (((((.(....).))))) | -59.2 | 52.3
GATCTCGGTAGAGATC ((((((....)))))) | -32.7 | 66.5
GGCCACGAAAGTGTGCC ((((((....))).))) | -25.9 | 64
GATCACCAATGTGATC ((((((....)))))) | -35.3 | 54.1
GGGGACGAAAGTCTCCCC ((((((....)))..))) | -14.3 | 58.2
GGTGCAGGAAACTGCATC (.(((((....))))).) | -22.4 | 53
GAGATACGAAAGTACCTC (((.(((....))).))) | -31.3 | 41.5
GATCCATTCTGGATC ((((((...)))))) | -33.2 | 54.3
GAAGCCGAAAGGCCGTTC ((((((....)))..))) | -6.55 | 26.6
GGGGCCGAAAGGCATCCC ((((((....)))..))) | -13.9 | 54.9
GATCTAGACATAGATC ((((((....)))))) | -35 | 47.9
GATCAAGCCTTTGATC ((((((....)))))) | -40.7 | 49.2
GCTCACGGAAACGTGAAC (.(((((....))))).) | -13 | 42.3
GACTCCGAAAGGACGGTC ((((((....)))..))) | -17.9 | 35.3
GAGTGCGAAAGCAATCTC ((((((....)))..))) | -21.4 | 53.7

Sequence | folding enthalpy [1] [kcal/mol] | Tm [2] [°C]
GTCCCCGAAAGGGGGAC ((((((....))).))) | -17.1 | 68.5
GCACTCTCGAAAGAGTGC (((..(((....)))))) | -45.9 | 65
CGGATCGGAAACGAACCG (((.(((....))).))) | -42.7 | 52
GGAGGTGAAAACCTCC ((((((....)))))) | -33.8 | 66.2
GGGGAGGCGAAAGCCCCC (((..(((....)))))) | -14.2 | 64.5
GCAGTCGAAAGACAATGC ((((((....)))..))) | -20.1 | 44.4
GCATAACGAAAGTTTGC (((.(((....)))))) | -25.8 | 46
GTTAACGAAAGTTAAAAC ((((((....)))..))) | -9.6 | 30.2
GGCGTAGGAAACCACGCC (((((.(....).))))) | -53.2 | 56.2
GGACAACGAAAGTTATCC (((.(((....))).))) | -29.4 | 40
GCGTCTAAACGC ((((....)))) | -23 | 54.4
GCTCAAGGAAACTTGAAC (.(((((....))))).) | -15 | 31.8
GTGGCCGAAAGGCACCAC ((((((....)))..))) | -12.3 | 43.6
GTCCAAGGAAACTCGGAC ((((.((....)).)))) | -30.6 | 38.8
GATCCCCCTAGGGATC ((((((....)))))) | -32.6 | 61.3
GATCACGAAAGTGTCATC ((((((....)))..))) | -13.8 | 31.5
GAAACCGAAAGGTGATTC ((((((....)))..))) | -22.4 | 41.6
CGGTCCGGAAACGGTCCG (((.(((....))).))) | -40.5 | 55.6
GATGTCGGAAACGATATC (((.(((....))).))) | -48.3 | 46.6
GATCGGGCGGCCGATC ((((((....)))))) | -57.9 | 61.8
GCCCACGAAAGTGAGGGC ((((((....)))..))) | -28.2 | 59.9
CCCGAGAAATCGGG (((((....))))) | -19.6 | 54.2
GACTGAACGAAAGTTGTC (((..(((....)))))) | -19.5 | 32.8
